INS-1E rescue: preserves ATP levels in cytokine-treated INS-1E cells. INS-1E cytokine-induced death, ATP luminescence, 48 h; normalised: neutral wells 0, positive control 100. protection from cytokine-induced ATP loss, % at 10 µM. 20,000 compounds, 0.1% hits. AID 488910;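 active means mean replicate protection from cytokine-induced ATP loss at least 50% and at least 75% of replicates each reaching 50%; inconclusive means meets only one of the two criteria, mean or replicate share; inactive means fails both the mean and replicate share criteria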
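Material: INS-1E rat cells; Quantity: 8000 cells/well; Buffer or medium: phenol-red-free RPMI with 5% fetal bovine serum; Probe or stimulus: cytokine cocktail of IFN-γ, TNF-α and IL-1β; Compound dosing: single test concentration per compound, delivered by pin transfer; Incubation: 48 h co-treatment, 10 min post-lysis read; Signal: CellTiter-Glo luminescence.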
A1 apoptosis 2: A1 inhibition read as caspase activation; MEF A1-2A-BIM cells, caspase-Glo luminescence, 3 h; percent of clofoctol response, DMSO zero; caspase activation, % (no concentration beside the values); 24,000 tested, under 10 active; in the data active means caspase activation above about 5.9%; inconclusive means no clear call, values can overlap the other calls; inactive means below about 2.2%
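system = A1-2A-BIM-expressing MEF cells | quantity = 2500 MEF cells/well | dosing = 50 nL compound per well, pinned | schedule = overnight cell settling, then 3 h compound exposure, 37 °C | signal = luminescence from DEVD-luciferin Caspase-Glo reagent, 1:1 in 50 mM HEPES, 1 h RT | read-out = Caspase-3/7 activation, seen as rise in luminescence signal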
T cruzi HTS: intracellular Trypanosoma cruzi inhibition. intracellular Trypanosoma cruzi in host cells, plate reader. activity score (inhibition), % at 5.01 µM. 22,000 compounds, 4.9% hits; in the data active means activity score above about 55%; inconclusive means no clear call, values can overlap the other calls;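 further: parasites and compound incubated about four days before reading; 0% = median of neutral control wells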
The depositor's hits bear a star; ? = inconclusive; nt = no result shown. This is one part of a sample in which hits are shown more often than they occur.

SMILES | INS-1E rescue | A1 apoptosis 2 | T cruzi HTS
C[C@@H]1CN([C@@H](C)CO)C(=O)Cc2cc(NC(=O)C3CCCCC3)ccc2O[C@@H]1CN(C)Cc1ccc(C(F)(F)F)cc1 | -10 | 0 | 44
Cc1ccc(S(=O)(=O)Nc2ccc3c(c2)C(=O)N([C@@H](C)CO)C[C@@H](C)[C@H](CN(C)S(=O)(=O)c2ccc(F)cc2)OCCCC[C@H](C)O3)cc1 | nt | 0 | nt
C[C@@H]1CN([C@H](C)CO)C(=O)Cc2cc(NC(=O)C3CC3)ccc2O[C@H]1CN(C)Cc1ccc(-c2ccccc2)cc1 | -5 | -1 | 15
O=C(CCCCCCC(=O)Nc1ccccc1O)N/N=C/C=C/c1ccccc1 | 6 | 1 | -20
C[C@@H]1CCCCO[C@H](CN(C)C(=O)Nc2ccc(C(F)(F)F)cc2)[C@@H](C)CN([C@H](C)CO)C(=O)c2cc(NC(=O)NC3CCCCC3)ccc2O1 | -4 | nt | 68*
C[C@H](CO)N1C[C@H](C)[C@@H](CN(C)Cc2ccc(Oc3ccccc3)cc2)Oc2c(NC(=O)C3CC3)cccc2C1=O | -25 | -1 | 48
COC(=O)CCCCCCC(=O)N/N=C/c1coc2ccccc2c1=O | 11 | 1 | -4
C[C@H]1CN([C@@H](C)CO)C(=O)c2cccc(NC(=O)Nc3ccc(C(F)(F)F)cc3)c2O[C@H]1CN(C)Cc1ccc(C(F)(F)F)cc1 | -55 | nt | 63*
C[C@H]1CN([C@@H](C)CO)C(=O)Cc2cc(NS(=O)(=O)c3ccc(Cl)cc3)ccc2O[C@H]1CN(C)CC1CCCCC1 | -18 | 3 | 73*
COc1ccc(NC(=O)Nc2ccc3c(c2)C(=O)N([C@H](C)CO)C[C@H](C)[C@@H](CN(C)C(=O)Nc2ccc(C(F)(F)F)cc2)OCCCC[C@@H](C)O3)cc1 | -16 | nt | 69*
Cc1ccc(F)cc1S(=O)(=O)N[C@@H]1CCN(Cc2ccc(CC(C)C)cc2)C1 | nt | 0 | nt
C=CCC/C=N/NC(=O)CCCCCC(=O)O | -1 | 0 | -15
C[C@H](CO)N1C[C@H](C)[C@@H](CN(C)CC2CC2)Oc2c(NC(=O)c3nc4ccccc4s3)cccc2C1=O | -18 | 0 | 27
O=C(CCCCC(=O)N/N=C/c1ccc(Br)cc1)NO | nt | 0 | nt
C[C@H](CO)N1C[C@H](C)[C@@H](CN(C)Cc2ccc(C(F)(F)F)cc2)Oc2ccc(NC(=O)Nc3ccc(F)cc3)cc2C1=O | -62 | 0 | 12
C[C@H](CO)N1C[C@H](C)[C@@H](CN(C)Cc2ccc(Cl)c(Cl)c2)Oc2c(NC(=O)Nc3cccc4ccccc34)cccc2C1=O | -17 | -2 | 68*
COc1ccc(S(=O)(=O)N(C)C[C@H]2Oc3ccc(NC(=O)Nc4ccc(C(F)(F)F)cc4)cc3CC(=O)N([C@H](C)CO)C[C@@H]2C)cc1 | nt | 2 | nt
Cc1nc(S(=O)(=O)NC[C@@H]2CCCN(Cc3ccc(OCCO)cc3)C2)cn1C | nt | 0 | nt
O=C(NCCCn1cc(C(=O)NO)nn1)Nc1ccccc1 | nt | 1 | nt
C[C@@H]1CN([C@H](C)CO)C(=O)c2cccc(NC(=O)CCCCCC(=O)Nc3ccccc3N)c2O[C@@H]1CN(C)CC1CC1 | -9 | 0 | -19
Cc1ccc(S(=O)(=O)N(c2cccc(N=[N+]=[N-])c2)S(=O)(=O)c2ccc(C)cc2)cc1 | nt | 0 | nt
C[C@@H]1CN([C@@H](C)CO)C(=O)Cc2cc(NC(=O)Cc3ccccc3)ccc2O[C@H]1CN(C)Cc1ccc(-c2ccccc2)cc1 | nt | 1 | nt
O=C(NO)c1cccc(C(=O)N/N=C/c2ccc3ccccc3n2)c1 | -12 | -3 | -11
C[C@@H]1CN([C@H](C)CO)C(=O)Cc2cc(NS(=O)(=O)c3ccc(Cl)cc3)ccc2O[C@@H]1CN(C)Cc1ccncc1 | 0 | 1 | 76*
COc1ccc(CN(C)C[C@@H]2Oc3ccc(NC(=O)Nc4cccc5ccccc45)cc3CC(=O)N([C@@H](C)CO)C[C@@H]2C)cc1 | 0 | 2 | 28
SMILES | INS-1E rescue | A1 apoptosis 2 | T cruzi HTS
C[C@@H]1CCCCO[C@@H](CN(C)Cc2ccc(Cl)c(Cl)c2)[C@@H](C)CN([C@H](C)CO)C(=O)c2cc(NC(=O)Nc3ccc4c(c3)OCO4)ccc2O1 | -21 | 0 | 67*
C[C@@H]1CN([C@H](C)CO)C(=O)c2cccc(NS(=O)(=O)c3ccccc3)c2O[C@@H]1CN(C)Cc1ccc(C(=O)Nc2ccccc2N)cc1 | 11 | nt | 75*
C[C@H]1CN([C@@H](C)CO)C(=O)Cc2cc(NC(=O)Nc3ccc(F)cc3)ccc2O[C@@H]1CN(C)Cc1ccc(Oc2ccccc2)cc1 | -25 | nt | 70*
C[C@@H]1CN([C@H](C)CO)C(=O)c2cccc(NC(=O)c3ccc(-c4nccs4)cc3)c2O[C@@H]1CN(C)Cc1ccc(C(F)(F)F)cc1 | -23 | 1 | 44
COc1ccc(O)c(/C=N/NC(=O)CCCCCC(=O)Nc2ccccc2O)c1 | 8 | nt | 4
CC(C)(C)OC(=O)Nc1cccc(/C=N/NC(=O)c2ccccn2)c1 | 1 | nt | 13
Cn1cc(/C=N/NC(=O)c2cccc(C(=O)NO)c2)c2ccccc21 | -2 | 1 | -2
C[C@@H]1CN([C@@H](C)CO)C(=O)c2cccc(NS(=O)(=O)c3cccs3)c2O[C@@H]1CN(C)C(=O)Nc1ccc(F)cc1 | 9 | nt | 14
Cc1ccc(S(=O)(=O)Nc2ccc3c(c2)C(=O)N([C@@H](C)CO)C[C@H](C)[C@H](CN(C)C(=O)Nc2ccc(C(F)(F)F)cc2)OCCCC[C@H](C)O3)cc1 | nt | -1 | nt
C[C@H]1CCCCO[C@H](CN(C)C(=O)Cc2ccccc2)[C@@H](C)CN([C@@H](C)CO)C(=O)c2cc(N(C)C)ccc2O1 | nt | -1 | nt
Cc1noc(C)c1S(=O)(=O)Nc1ccc2c(c1)C(=O)N([C@H](C)CO)C[C@@H](C)[C@@H](CN(C)Cc1ccc(C(F)(F)F)cc1)O2 | -8 | nt | -1
C[C@@H]1CN([C@@H](C)CO)C(=O)c2cccc(NC(=O)NC3CCCCC3)c2O[C@@H]1CN(C)Cc1ccc(Cl)c(Cl)c1 | -18 | -1 | -52
C[C@@H]1CN([C@H](C)CO)C(=O)Cc2cc(NC(=O)Nc3cccc4ccccc34)ccc2O[C@H]1CN(C)Cc1ccccc1 | -7 | nt | 79*
C[C@@H]1CN([C@@H](C)CO)C(=O)c2cccc(NC(=O)c3ccncc3)c2O[C@H]1CN(C)CC1CCCCC1 | -7 | nt | 76*
C[C@H](CO)N1C[C@H](C)[C@H](CN(C)Cc2ccc(C(F)(F)F)cc2)Oc2ccc(NC(=O)Nc3ccc(F)cc3)cc2C1=O | nt | -2 | 58*
Cc1ccc(S(=O)(=O)Nc2ccc3c(c2)CC(=O)N([C@H](C)CO)C[C@@H](C)[C@@H](CN(C)S(=O)(=O)c2ccccc2)O3)cc1 | 1 | nt | 69*
C[C@@H]1CCCCO[C@H](CN(C)Cc2ccc(C(F)(F)F)cc2)[C@@H](C)CN([C@H](C)CO)C(=O)c2cc(NC(=O)Nc3ccc(C(F)(F)F)cc3)ccc2O1 | -38 | 1 | 71*

From PubChem BioAssay
